# Results from ChEMBL document CHEMBL1938298, “Synthesis and characterization of [¹²⁵I]2-iodo N-[(S)-{(S)-1-methylpiperidin-2-yl}(phenyl)methyl]3-trifluoromethyl-benzamide as novel imaging probe for glycine transporter 1” (Bioorg Med Chem, 2011).
# Active and inactive are the calls of the source. No cut-off for these calls is given here.
# Legend:
# [1] = tested on: Mus musculus; assay: In vivo binding affinity to GlyT1 in ddY mouse brain striatum at 33.3 kBq, iv after 60 mins in presence of N-Me-SSR504734 2 mg/kg, iv administered 15 mins prior to compound administration relative to control; assay type: functional, organism-based; parameters: dose 2 mg/kg; conditions: tested as the 125I-labelled form
# [2] = tested on: Mus musculus; assay: In vivo binding affinity to GlyT1 in ddY mouse brain thalamus at 33.3 kBq, iv after 30 mins in presence of SSR504734 2 mg/kg, iv administered 15 mins prior to compound administration relative to control; assay type: functional, organism-based; parameters: dose 2 mg/kg; conditions: tested as the 125I-labelled form
# [3] = molecular target: T1, Sodium- and chloride-dependent glycine transporter 1 (Rattus norvegicus) (UniProt P28572); assay: Binding affinity to GlyT1 in rat brain medullary region at 0.03 to 0.04 nM preincubated for 20 mins in binding buffer before compound addition measured after 30 mins by autoradiography in presence of 10 mM GlyT1 substrate glycine relative to control; assay type: tissue-based; conditions: tested as the 125I-labelled form
# T1 sequence (whole entry): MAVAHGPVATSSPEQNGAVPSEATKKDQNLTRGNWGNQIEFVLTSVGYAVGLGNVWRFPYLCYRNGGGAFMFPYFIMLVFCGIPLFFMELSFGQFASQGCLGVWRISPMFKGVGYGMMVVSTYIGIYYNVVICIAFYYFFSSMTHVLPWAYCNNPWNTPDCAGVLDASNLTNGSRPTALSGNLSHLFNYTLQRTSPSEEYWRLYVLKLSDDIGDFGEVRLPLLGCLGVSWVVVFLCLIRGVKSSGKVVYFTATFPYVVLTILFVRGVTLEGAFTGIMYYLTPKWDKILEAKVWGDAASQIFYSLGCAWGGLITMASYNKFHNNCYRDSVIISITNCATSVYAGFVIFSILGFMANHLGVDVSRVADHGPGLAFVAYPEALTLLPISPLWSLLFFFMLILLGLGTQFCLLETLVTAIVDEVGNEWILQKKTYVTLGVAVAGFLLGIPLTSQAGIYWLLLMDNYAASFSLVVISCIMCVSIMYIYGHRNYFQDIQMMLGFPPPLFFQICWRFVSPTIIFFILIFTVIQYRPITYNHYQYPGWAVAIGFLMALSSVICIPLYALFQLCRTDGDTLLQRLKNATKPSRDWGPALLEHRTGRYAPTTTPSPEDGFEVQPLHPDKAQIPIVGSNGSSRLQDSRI
# Procedure, shortened: (§1)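 Rat brain sagittal sections (20 µm) preincubated 20 min at 25 °C in Tris-HCl buffer pH 7.5 (NaCl, KCl, MgCl2, CaCl2), then 30 min at 25 °C with [125I] tracer (100 kBq, 0.03–0.04 nM) plus competitor (10 µM; glycine 1 or 10 mM). Cold washes, imaging plate 3 days, ROI PSL minus background per mm². % control from ≥triplicate slices, three rats.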
# [4] = molecular target: T1, Sodium- and chloride-dependent glycine transporter 1 (Rattus norvegicus); assay: Binding affinity to GlyT1 in rat brain corpus callosum at 0.03 to 0.04 nM preincubated for 20 mins in binding buffer before compound addition measured after 30 mins by autoradiography in presence of 0.01 mM GlyT1 inhibitor ALX5407 relative to control; assay type: tissue-based; conditions: tested as the 125I-labelled form; procedure, shortened: as §1
# [5] = molecular target: T1, Sodium- and chloride-dependent glycine transporter 1 (Rattus norvegicus); assay: Binding affinity to GlyT1 in rat brain corpus callosum at 0.03 to 0.04 nM preincubated for 20 mins in binding buffer before compound addition measured after 30 mins by autoradiography in presence of 0.01 mM GlyT2 inhibitor ORG25543 relative to control; assay type: tissue-based; conditions: tested as the 125I-labelled form; procedure, shortened: as §1
# [6] = molecular target: T1, Sodium- and chloride-dependent glycine transporter 1 (Rattus norvegicus); assay: Binding affinity to GlyT1 in rat brain hippocampus at 0.03 to 0.04 nM preincubated for 20 mins in binding buffer before compound addition measured after 30 mins by autoradiography in presence of 0.01 mM GlyT1 inhibitor ALX5407 relative to control; assay type: tissue-based; conditions: tested as the 125I-labelled form; procedure, shortened: as §1
# [7] = molecular target: T1, Sodium- and chloride-dependent glycine transporter 1 (Rattus norvegicus); assay: Binding affinity to GlyT1 in rat brain cerebellum at 0.03 to 0.04 nM preincubated for 20 mins in binding buffer before compound addition measured after 30 mins by autoradiography in presence of 0.01 mM NMDA receptor glycine site antagonist L-701,324 relative to control; assay type: tissue-based; conditions: tested as the 125I-labelled form; procedure, shortened: as §1
# [8] = molecular target: T1, Sodium- and chloride-dependent glycine transporter 1 (Rattus norvegicus); assay: Binding affinity to GlyT1 in rat brain corpus callosum at 0.03 to 0.04 nM preincubated for 20 mins in binding buffer before compound addition measured after 30 mins by autoradiography relative to control; assay type: tissue-based; conditions: tested as the 125I-labelled form
# Procedure, shortened: (§2)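 Rat brain sagittal sections (20 µm), 20 min preincubation at 25 °C in Tris-HCl pH 7.5 binding buffer, then [125I] tracer (100 kBq, 0.03–0.04 nM) for 30 min at 25 °C. Nonspecific binding taken with 10 µM unlabeled ligand. Imaging-plate read-out as (PSL−BG)/mm². Mean ± SD, n = 4–5 from at least three rats; Mann–Whitney U-test.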
# [9] = molecular target: T1, Sodium- and chloride-dependent glycine transporter 1 (Rattus norvegicus); assay: Binding affinity to GlyT1 in rat brain cerebral cortex at 0.03 to 0.04 nM preincubated for 20 mins in binding buffer before compound addition measured after 30 mins by autoradiography relative to control; assay type: tissue-based; conditions: tested as the 125I-labelled form; procedure, shortened: as §2
# [10] = molecular target: T1, Sodium- and chloride-dependent glycine transporter 1 (Rattus norvegicus); assay: Binding affinity to GlyT1 in rat brain midbrain at 0.03 to 0.04 nM preincubated for 20 mins in binding buffer before compound addition measured after 30 mins by autoradiography in presence of 0.01 mM GlyT1 inhibitor ALX5407 relative to control; assay type: tissue-based; conditions: tested as the 125I-labelled form; procedure, shortened: as §1
# [11] = molecular target: T1, Sodium- and chloride-dependent glycine transporter 1 (Rattus norvegicus); assay: Binding affinity to GlyT1 in rat brain midbrain at 0.03 to 0.04 nM preincubated for 20 mins in binding buffer before compound addition measured after 30 mins by autoradiography in presence of 1 mM GlyT1 substrate glycine relative to control; assay type: tissue-based; conditions: tested as the 125I-labelled form
# [12] = tested on: Blood; assay: Drug uptake in ddY mouse blood at 11.1 kBq, iv after 180 min by gamma counting; assay type: ADME, organism-based; conditions: in vivo, 3 h
# Procedure, shortened: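 Male ddY mice (6 weeks, 30–35 g) received about 11.1 kBq [125I]tracer in 0.1 mL i.v. via tail vein. Killed at set times, organs dissected and weighed, radioactivity gamma counted. Reported as % injected dose/g tissue, mean ± SD, n = 5–6.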
# [13] = tested on: Liver; assay: Drug uptake in ddY mouse liver at 11.1 kBq, iv after 60 min by gamma counting; assay type: ADME, organism-based; conditions: in vivo, 1 h
# Procedure, shortened: (§3)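 Male ddY mice (6 weeks, 30–35 g) were given about 11.1 kBq of [125I]tracer in 0.1 mL i.v. via the tail vein. At each time point the animals were killed and organs dissected, weighed and gamma-counted. Uptake is expressed as % injected dose per gram of tissue, mean ± SD, n = 5–6.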
# [14] = tested on: Kidney; assay: Drug uptake in ddY mouse kidney at 11.1 kBq, iv after 15 min by gamma counting; assay type: ADME, organism-based; conditions: in vivo; procedure, shortened: as §3
# [15] = tested on: Spleen; assay: Drug uptake in ddY mouse spleen at 11.1 kBq, iv after 30 min by gamma counting; assay type: ADME, organism-based; conditions: in vivo, 0.5 h; procedure, shortened: as §3
# [16] = tested on: Lung; assay: Drug uptake in ddY mouse lung at 11.1 kBq, iv after 15 min by gamma counting; assay type: ADME, organism-based; conditions: in vivo; procedure, shortened: as §3
# [17] = molecular target: T2, Sodium- and chloride-dependent glycine transporter 1 (Rattus norvegicus, UniProt P28572); assay: Binding affinity to GlyT1 in rat cortical brain homogenate after 60 mins by gamma counting; assay type: tissue-based
# T2 sequence (P28572 whole entry): T1 sequence (whole entry)
# Procedure, shortened: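 Saturation binding on washed rat cortical membranes (25 µg protein) with [125I]tracer 0.1–20 nM in TB1 buffer (120 mM NaCl, 2 mM KCl, 1 mM CaCl2, 1 mM MgCl2, 10 mM HEPES, pH 7.5), 60 min at room temperature. Nonspecific binding defined with 10 µM unlabeled ligand. GF/B filtration with ice-cold buffer washes, gamma counting; Kd and Bmax from saturation analysis.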
SMILES,Activity [1],Activity [2],Activity [3],Activity [4],Activity [5],Activity [6],Activity [7],Activity [8],Activity [9],Activity [10],Activity [11],Drug uptake [12],Drug uptake [13],Drug uptake [14],Drug uptake [15],Drug uptake [16],Kd [17]
CN1CCCC[C@H]1[C@@H](NC(=O)c1cccc(C(F)(F)F)c1I)c1ccccc1,Active,inactive,61.2%,27.8%,98.2%,63.2%,87.1%,Active,inactive,36.2%,106%,,,,,,
CN1CCCC[C@H]1[C@@H](NC(=O)c1cccc(C(F)(F)F)c1[125I])c1ccccc1,,,,,,,,,,,,0.85 % ID/g,16.04 % ID/g,8.86 % ID/g,7.68 % ID/g,15.24 % ID/g,1.58 nM
